Our source for the Activity, Time and ED50 values is ChEMBL document CHEMBL3244330, “Structure--activity relationships of n-substituted dopamine and 2-amino-6,7-dihydroxy-1,2,3,4-tetrahydronaphthalene analogues: behavioral effects in lesioned and reserpinized mice” (J Med Chem, 1979).

Active and inactive are the calls of the source. The rule behind the calls is not given here.

Test [1] has as its system Mus musculus. The experiment in a line: Postural effect on caudectomized Swiss albino mouse assessed as latency to onset time of asymmetric postural effect at 90.8 mg/kg, ip. It counts as functional, organism-based. Also noted: dose 90.8 mg/kg. The procedure, abridged:
(§1)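 Male Swiss albino Hale-Stoner mice with a right caudectomy made by suction. A lesion was accepted if the mouse responded to apomorphine 4 weeks after surgery. Compounds were dissolved in 0.9% saline and injected ip at random into groups of six, with a maximum dose of 0.348 mmol/kg. 18 mice were used per compound, and mice were retested after 5–6 day intervals. Onset and duration of the asymmetric posture are reported as mean ± SE from six animals.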

The test system of test [2] is Mus musculus. The experiment in a line: Postural effect on caudectomized Swiss albino mouse assessed as latency to onset time of asymmetric postural effect at 104.8 mg/kg, ip. It counts as functional, organism-based. Also on record: dose 104.8 mg/kg. The procedure, abridged:
as §1

For test [3], the system named is Mus musculus. The experiment in a line: Postural effect on caudectomized Swiss albino mouse assessed as time duration of asymmetric posture at 1 mg/kg, ip. It counts as functional. The settings on record: route intraperitoneal. The procedure, abridged:
as §1

For test [4], the system named is Mus musculus. The experiment in a line: Postural effect on caudectomized Swiss albino mouse assessed as latency to onset time of asymmetric postural effect at 1 mg/kg, ip. It counts as functional. The settings on record: route intraperitoneal. The procedure, abridged:
as §1

The subject of test [5] is Mus musculus. The experiment in a line: Reversal of reserpine-induced catalepsy in ip dosed Swiss albino (CD1) mouse. It counts as functional. The procedure, abridged: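 Male Swiss albino CD1 mice, 5 weeks old, got reserpine 5 mg/kg ip, then α-MTM 250 mg/kg ip 17 h later, then the test drug ip 4 h after that. Catalepsy was scored by the rubber-stopper test (time to step off the stopper). At least four doses were used, with ≥8 mice per dose. ED50 was taken from a log-probit plot of percent responders against dose.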

Test [6] deals with Mus musculus. The experiment in a line: Postural effect on caudectomized Swiss albino mouse assessed as latency to onset time of asymmetric postural effect at 34.2 mg/kg, ip. It counts as functional. The settings on record: route intraperitoneal. The procedure, abridged: as §1
Test [7] relates to Mus musculus. The experiment in a line: Postural effect on caudectomized Swiss albino mouse assessed as latency to onset time of asymmetric postural effect at 68.4 mg/kg, ip. It counts as functional. The settings on record: route intraperitoneal. The procedure, abridged: as §1
Test [8] relates to Mus musculus. The experiment in a line: Postural effect on caudectomized Swiss albino mouse assessed as time duration of asymmetric posture at 34.2 mg/kg, ip. Particulars: route intraperitoneal. It counts as functional. The procedure, abridged:
as §1

For test [9], the system named is Mus musculus. The experiment in a line: Postural effect on caudectomized Swiss albino mouse assessed as time duration of asymmetric posture at 68.4 mg/kg, ip. It counts as functional. Particulars: route intraperitoneal. Put shortly: (§2)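 Male Swiss albino Hale-Stoner mice given a right caudectomy by suction. The lesion counted as successful if the mice reacted to apomorphine 4 weeks later. Drug was given ip in 0.9% saline, up to 0.348 mmol/kg, to randomised groups of six, with 5-6 days before reuse. Onset and duration of asymmetric posture are reported as mean ± SE from six animals.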

Test [10] has as its system Mus musculus. The experiment in a line: Postural effect on caudectomized Swiss albino mouse assessed as latency to onset time of asymmetric postural effect at 26.8 mg/kg, ip. Also on record: dose 26.8 mg/kg. It counts as functional, organism-based. The procedure, abridged:
(§3)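 Male Swiss albino Hale-Stoner mice with right caudectomy by suction, used if responsive to apomorphine 4 weeks post-lesion. Compound in 0.9% saline given ip, maximum 0.348 mmol/kg. 18 mice per compound in random groups of six, retested after 5–6 day intervals. Onset latency and duration of asymmetric posture recorded; mean ± SE from six animals.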

Test [11] deals with Mus musculus. The experiment in a line: Postural effect on caudectomized Swiss albino mouse assessed as latency to onset time of asymmetric postural effect at 107.2 mg/kg, ip. It counts as functional. Particulars: route intraperitoneal. Put shortly: as §3
Test [12] has as its system Mus musculus. The experiment in a line: Postural effect on caudectomized Swiss albino mouse assessed as time duration of asymmetric posture at 107.2 mg/kg, ip. It counts as functional. Particulars: route intraperitoneal. Put shortly:
as §3

In test [13] the test system is Mus musculus. The experiment in a line: Postural effect on caudectomized Swiss albino mouse assessed as time duration of asymmetric posture at 22.6 mg/kg, ip. Particulars: route intraperitoneal. It counts as functional. The procedure, abridged:
as §1

In test [14] the test system is Mus musculus. The experiment in a line: Postural effect on caudectomized Swiss albino mouse assessed as time duration of asymmetric posture at 45.2 mg/kg, ip. It counts as functional. Particulars: route intraperitoneal. The procedure, abridged:
as §1

The test system of test [15] is Mus musculus. The experiment in a line: Postural effect on caudectomized Swiss albino mouse assessed as time duration of asymmetric posture at 67.8 mg/kg, ip. It counts as functional. The settings on record: route intraperitoneal. Put shortly: as §2
Test [16] has as its system Mus musculus. The experiment in a line: Postural effect on caudectomized Swiss albino mouse assessed as latency to onset time of asymmetric postural effect at 22.6 mg/kg, ip. It counts as functional. The settings on record: route intraperitoneal. The procedure, abridged:
as §1

Test [17] deals with Mus musculus. The experiment in a line: Postural effect on caudectomized Swiss albino mouse assessed as latency to onset time of asymmetric postural effect at 45.2 mg/kg, ip. The settings on record: route intraperitoneal. It counts as functional. Put shortly:
as §1

For test [18], the system named is Mus musculus. The experiment in a line: Postural effect on caudectomized Swiss albino mouse assessed as latency to onset time of asymmetric postural effect at 67.8 mg/kg, ip. The settings on record: route intraperitoneal. It counts as functional. Put shortly: as §1
The test system of test [19] is Mus musculus. The experiment in a line: Postural effect on caudectomized Swiss albino mouse assessed as latency to onset time of asymmetric postural effect at 120 mg/kg, ip. It counts as functional, organism-based. Also noted: dose 120 mg/kg. The procedure, abridged: as §1
The subject of test [20] is Mus musculus. The experiment in a line: Postural effect on caudectomized Swiss albino mouse assessed as latency to onset time of asymmetric postural effect at 100.5 mg/kg, ip. It counts as functional, organism-based. Also noted: dose 100.5 mg/kg. The procedure, abridged: as §1

Consider `CCCCNCCc1ccc(O)c(O)c1`, for which the result in the test with Mus musculus [1] was inactive.
On to `CCCCN(CCCC)CCc1ccc(O)c(O)c1`, for which the result with Mus musculus [2] was inactive.
In general, ED50 refers to the dose that gives a 50% effect, or the effect in half of the subjects. In the case of `CN1CCc2cccc3c2[C@H]1Cc1ccc(O)c(O)c1-3.CN1CCc2cccc3c2[C@H]1Cc1ccc(O)c(O)c1-3.Cl.Cl.O` [APOMORPHINE HYDROCHLORIDE], the Time in the test with Mus musculus [3] was determined as 12.8 min; in the test on Mus musculus [4] it was 4.6 min. The ED50 with Mus musculus [5] worked out at 0.11 mg/kg.
For the compound `CCCCCN(C)CCc1ccc(O)c(O)c1.Cl`, in the test with Mus musculus [5], the ED50 stood at 46 mg/kg.
For `CCCCCN(CCC)CCc1ccc(O)c(O)c1.Cl`, the Time with Mus musculus [6] stood at 3.7 min; in the test on Mus musculus [7] it was 4.2 min; in the test on Mus musculus [8] it was 17.4 min; with Mus musculus [9], 20.6 min. In addition, the ED50 in the test with Mus musculus [5] stood at 8.7 mg/kg.
Consider `CN(CCc1ccccc1)CCc1ccc(O)c(O)c1.Cl`, for which the outcome with Mus musculus [10] was inactive. Moreover, the values for the Time with Mus musculus [11] and in the test with Mus musculus [12] were 6.9 min and 21.2 min, respectively. Moreover, the ED50 in the test on Mus musculus [5] was 101 mg/kg.
For `CCCN(CC)CCc1ccc(O)c(O)c1.Cl`, the Time in the test on Mus musculus [13] worked out at 2.3 min; in the test with Mus musculus [14], 6.3 min; in the test on Mus musculus [15] it was 11.2 min; with Mus musculus [16] it was 3.2 min; in the test with Mus musculus [17], 3.2 min; with Mus musculus [18] it was 3.6 min. The ED50 in the test on Mus musculus [5] is 33 mg/kg.
As to `CCCN(C)CCc1ccc(O)c(O)c1.Cl`, in the test on Mus musculus [19], the outcome was Active. Besides, the ED50 in the test on Mus musculus [5] is 55 mg/kg.
With `CC(C)CNCCc1ccc(O)c(O)c1`, in the test on Mus musculus [20], the outcome was inactive.
In the case of `CCCCCN(CCCC)CCc1ccc(O)c(O)c1`, the result with Mus musculus [20] was inactive.
